Data from PMC11164214 (International Journal of Nanomedicine, 2024).

Tests used:
In vitro release assay = assay type: physicochemical; conditions: 37°C
Summary of the method: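 Dynamic dialysis, bag MWCO 8–14 kDa. Liposomal DHA, or DHA dispersed in 0.5% w/v carboxymethyl cellulose sodium as control. Incubated in SGF (pH 1.2) for 2 h, then SIF (pH 6.8) for 22 h, at 37 ± 0.5°C with shaking at 150 rpm. Medium sampled at 0.5–24 h and replaced with fresh medium. DHA measured by UV‒Vis after treatment in 2% NaOH:ethanol (4:1, v/v) at 60°C for 30 min; absorbance at 238 nm.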

[1] = Intestinal lymphatic transport inhibition study; assay type: in vivo, rats; conditions: CHX 3.0 mg/kg i.p. 1 h before, oral 10 mg/kg DHA
Summary of the method: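 Male Sprague-Dawley rats (200 ± 20 g) given cycloheximide 3.0 mg/kg i.p. to block chylomicron secretion. One hour later, oral DHA suspension or liposomal DHA at 10 mg/kg DHA equivalent. Plasma DHA quantified by validated HPLC‒MS/MS after ether extraction, with artemisinin as internal standard. Means ± SD, n = 4.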

[2] = Biodistribution in mesenteric lymph nodes after oral administration; assay type: in vivo, mice
Summary of the method: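 Male ICR mice (20 ± 2 g), acclimatised 1 week. Single oral dose of 4 mg/kg DiR as free-dye solution or liposomes (dye at 8% w/w in lipid). Mice killed at 1, 2, 4 and 6 h; intestinal tracts and MLNs excised for ex vivo fluorescence imaging (means ± SD, n = 3). Dil formulations given orally at 4 mg/kg; MLNs examined by CLSM at 4 h.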

Which “cumulative release rate of DHA at 12 h” value (In vitro release assay; SGF 2 h then SIF) does the source give for C[C@H]1[C@@H](O)O[C@@H]2O[C@@]3(C)CC[C@H]4[C@H](C)CC[C@@H]1[C@@]24OO3 [DHA, Dihydroartemisinin] here?
Its value is 94.29%.

And the “DHA released during the first 2 h in SGF” value (In vitro release assay; SGF pH 1.2, 2 h)?
Its value is “more than 65%”.

What about the “decrease of AUC0~8 of DHA in CHX pretreated rats” value [1] of the same molecule?
Its value is “little influence”.

What about the “decrease of Cmax of DHA in CHX pretreated rats” value [1] of the same molecule?
Its value is “little influence”.

Which “accumulation / fluorescence signal in the MLNs (ex vivo imaging)” value ([2]; oral 4 mg/kg DiR) does the source give for CCCCCCCCCCCCCCCCCCN1/C(=C/C=C/C=C/C=C/C2=[N+](CCCCCCCCCCCCCCCCCC)c3ccccc3C2(C)C)C(C)(C)c2ccccc21.[I-] [free DiR, 1,1’-dioctadecyl-3,3,3’,3’-tetramethylindotricarbocyaine iodide] here?
Its value is “rare fluorescence signal”.

Which “red fluorescence signal in the MLNs (CLSM)” value ([2]; oral 4 mg/kg Dil, 4 h) does the source give for CCCCCCCCCCCCCCCCCCN1/C(=C/C=C/C2=[N+](CCCCCCCCCCCCCCCCCC)c3ccccc3C2(C)C)C(C)(C)c2ccccc21.[O-][Cl+3]([O-])([O-])[O-] [free Dil, 1,1’-Dioctadecyl-3,3,3’,3’-tetramethylindocarbocyanine perchlorate] here?
Its value is “negligible”.
